This passage reports IC50, MIC and LC50 results from ChEMBL document CHEMBL3627646, “Synthesis and biological activity of amino acid derivatives of avarone and its model compound” (Bioorg Med Chem, 2015).

Converted amounts (≈) assume the structure as drawn. The source made the active and inactive calls.

Tested on in the first data set: not listed separately
In words: Cytotoxicity against human Fem-X cells assessed as cell survival after 72 hrs by MTT assay. In kind it is functional, cell-based.
Details: not given
In a few lines: (§1)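 Cells seeded (HeLa 2000, MDA-MB-453 3000, others 5000 per well), treated 24 h later (K562 after 2 h). Five double-diluted final concentrations, 200–12.5 μM, from 10 mM DMSO stocks, in RPMI-1640 with 10% FBS, pH 7.2, 72 h. MTT 4 h at 37 °C, SDS added, A570 read next day. Survival relative to medium control; IC50 from survival curves; triplicate; cisplatin positive control.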
For orientation: Tetrazolium assays rely on reduction of a dye to a coloured formazan, in cell work by metabolically active cells.
As for `CC(C)(C)C1=CC(=O)C=C(N[C@@H](Cc2ccccc2)C(=O)O)C1=O`, the IC50 (usually the concentration that gives 50% inhibition) came out at 67.3 µM.

As for `CC1=CCC[C@H]2[C@](C)(CC3=CC(=O)C=CC3=O)[C@@H](C)CC[C@]12C` [AVARONE], the IC50 is 40.3 µM.

The subject of another data set is Staphylococcus aureus. In words: Antibacterial activity against Staphylococcus aureus ATCC 6538 after 24 hrs by microbroth double dilution method. As to conditions: ATCC 6538, 24 h. In kind it is functional. An outline of the steps:
(§2)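 Microbroth double dilution in Mueller Hinton broth; compound stock 10 mg/mL in DMSO serially halved across rows. Wells inoculated with 10 μL culture at 10^6 cells/mL, incubated 37 °C for 24 h. Amikacin row as positive control, DMSO row as negative control. MIC taken as lowest concentration inhibiting bacterial growth.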
Turning to `CC(C)(C)C1=CC(=O)C=C(N[C@@H](Cc2ccccc2)C(=O)O)C1=O`, the MIC – broadly, the smallest concentration in the dilution series that meets the test's criterion for growth inhibition – is 480 µM (≈ 157 µg/mL).

`CC1=CCC[C@H]2[C@](C)(CC3=CC(=O)C=CC3=O)[C@@H](C)CC[C@]12C` [AVARONE] showed an MIC of 40.1 µM (≈ 12.5 µg/mL).

Another data set has as its system Salmonella enterica. The data set can be described thus: Antibacterial activity against Salmonella enterica ATCC 13076 after 24 hrs by microbroth double dilution method. Particulars: ATCC 13076, 24 h. In kind it is functional. An outline of the steps: as §2
Background: Dilution methods test growth across graded concentrations, often in twofold steps.
`CC(C)(C)C1=CC(=O)C=C(N[C@@H](Cc2ccccc2)C(=O)O)C1=O` had an MIC of 1910 µM (≈ 626 µg/mL).

Take `CC1=CCC[C@H]2[C@](C)(CC3=CC(=O)C=CC3=O)[C@@H](C)CC[C@]12C` [AVARONE]: the MIC is 55.1 µM (≈ 17.2 µg/mL).

The test system of the next data set is Escherichia coli. In words: Antibacterial activity against Escherichia coli ATCC 25922 after 24 hrs by microbroth double dilution method. In kind it is functional. Particulars: ATCC 25922, 24 h. An outline of the steps:
as §2
Take `CC(C)(C)C1=CC(=O)C=C(N[C@@H](Cc2ccccc2)C(=O)O)C1=O`: the MIC turned out to be 480 µM (≈ 157 µg/mL).

As to `CC1=CCC[C@H]2[C@](C)(CC3=CC(=O)C=CC3=O)[C@@H](C)CC[C@]12C` [AVARONE], it took 441 µM (≈ 138 µg/mL) to inhibit growth (MIC).

The next data set deals with Clostridium sporogenes. The data set can be described thus: Antibacterial activity against Clostridium sporogenes ATCC 19404 after 24 hrs by microbroth double dilution method. It counts as functional. As to conditions: ATCC 19404, 24 h. In a few lines:
as §2
In turn, `CC(C)(C)C1=CC(=O)C=C(N[C@@H](Cc2ccccc2)C(=O)O)C1=O` had an MIC of 1910 µM (≈ 626 µg/mL).

In turn, `CC1=CCC[C@H]2[C@](C)(CC3=CC(=O)C=CC3=O)[C@@H](C)CC[C@]12C` [AVARONE] registered an MIC of 20 µM (≈ 6.26 µg/mL).

A further data set concerns Aspergillus brasiliensis. The data set can be described thus: Antifungal activity against Aspergillus brasiliensis ATCC 16404 after 24 hrs by microbroth double dilution method. In kind it is functional.
Details: not given
Regarding `CC1=CCC[C@H]2[C@](C)(CC3=CC(=O)C=CC3=O)[C@@H](C)CC[C@]12C` [AVARONE], the MIC entry was “inactive”.

Still in this data set, the particulars now being: ATCC 16404, 24 h.
`CC(C)(C)C1=CC(=O)C=C(N[C@@H](Cc2ccccc2)C(=O)O)C1=O` registered an MIC of 957 µM (≈ 313 µg/mL).

A further data set deals with Micrococcus flavus. In words: Antibacterial activity against Micrococcus flavus ATCC 10240 after 24 hrs by microbroth double dilution method. In kind it is functional. As to conditions: ATCC 10240, 24 h. An outline of the steps:
as §2
Compound `CC(C)(C)C1=CC(=O)C=C(N[C@@H](Cc2ccccc2)C(=O)O)C1=O` had an MIC of 1910 µM (≈ 626 µg/mL).

Turning to `CC1=CCC[C@H]2[C@](C)(CC3=CC(=O)C=CC3=O)[C@@H](C)CC[C@]12C` [AVARONE], it took 20 µM (≈ 6.26 µg/mL) to inhibit growth (MIC).

The next data set deals with Pseudomonas aeruginosa. In words: Antibacterial activity against Pseudomonas aeruginosa ATCC 9027 after 24 hrs by microbroth double dilution method. It counts as functional. As to conditions: ATCC 9027, 24 h. An outline of the steps:
as §2
Regarding `CC(C)(C)C1=CC(=O)C=C(N[C@@H](Cc2ccccc2)C(=O)O)C1=O`, the MIC worked out at 1910 µM (≈ 626 µg/mL).

On to `CC1=CCC[C@H]2[C@](C)(CC3=CC(=O)C=CC3=O)[C@@H](C)CC[C@]12C` [AVARONE], for which the minimum inhibitory concentration (MIC) was found to be 13.8 µM (≈ 4.31 µg/mL).

The subject of another data set is Artemia salina. In words: Cytotoxicity in Brine shrimp assessed as nauplii mortality after 24 hrs. In kind it is organism-based. As to conditions: in vivo. In a few lines:
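Artemia salina eggs hatched in aerated tap water with dried yeast at 18–20 °C under illumination for 48 h, and freshly hatched nauplii were used. Compounds in DMSO (0.01–1 mg) were added to 950 µL artificial seawater containing 10–20 nauplii, with 5% final DMSO. After 24 h under illumination at room temperature, dead and surviving nauplii were counted and statistically analysed.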
For the compound `CC(C)(C)C1=CC(=O)C=C(N[C@@H](Cc2ccccc2)C(=O)O)C1=O`, the LC50 – broadly, the concentration that kills 50% of the test population – was 196.8 ppm.

In the case of `CC1=CCC[C@H]2[C@](C)(CC3=CC(=O)C=CC3=O)[C@@H](C)CC[C@]12C` [AVARONE], the LC50 was 170 ppm.

For a further data set, the system named is Proteus hauseri. In words: Antibacterial activity against Proteus hauseri ATCC 13315 after 24 hrs by microbroth double dilution method. In kind it is functional. As to conditions: ATCC 13315, 24 h. In a few lines:
as §2
Consider `CC(C)(C)C1=CC(=O)C=C(N[C@@H](Cc2ccccc2)C(=O)O)C1=O`, for which the MIC is 1910 µM (≈ 626 µg/mL).

For `CC1=CCC[C@H]2[C@](C)(CC3=CC(=O)C=CC3=O)[C@@H](C)CC[C@]12C` [AVARONE], the minimal inhibitory concentration (MIC) came out at 27.6 µM (≈ 8.61 µg/mL).

For another data set, the system named is Candida albicans. In words: Antifungal activity against Candida albicans ATCC 10231 after 24 hrs by microbroth double dilution method. It counts as functional.
Details: not given
Consider `CC1=CCC[C@H]2[C@](C)(CC3=CC(=O)C=CC3=O)[C@@H](C)CC[C@]12C` [AVARONE], for which the MIC entry is “inactive”.

The data set is the same for the next values; noted with them: ATCC 10231, 24 h.
`CC(C)(C)C1=CC(=O)C=C(N[C@@H](Cc2ccccc2)C(=O)O)C1=O` came in with an MIC of 480 µM (≈ 157 µg/mL).

The test system of another data set is Micrococcus luteus. The data set can be described thus: Antibacterial activity against Micrococcus luteus ATCC 4698 after 24 hrs by microbroth double dilution method. In kind it is functional. As to conditions: ATCC 4698, 24 h. In a few lines: as §2
In the case of `CC(C)(C)C1=CC(=O)C=C(N[C@@H](Cc2ccccc2)C(=O)O)C1=O`, the MIC is 480 µM (≈ 157 µg/mL).

`CC1=CCC[C@H]2[C@](C)(CC3=CC(=O)C=CC3=O)[C@@H](C)CC[C@]12C` [AVARONE] gave an MIC of 2000 µM (≈ 625 µg/mL).

Another data set relates to MDA-MB-453. In words: Cytotoxicity against human MDA-MB-453 cells assessed as cell survival after 72 hrs by MTT assay. In kind it is functional, cell-based. As to conditions: MDA-MB-453, 72 h. An outline of the steps:
as §1
Regarding `CC(C)(C)C1=CC(=O)C=C(N[C@@H](Cc2ccccc2)C(=O)O)C1=O`, the IC50 worked out at 68 µM.

On to `CC1=CCC[C@H]2[C@](C)(CC3=CC(=O)C=CC3=O)[C@@H](C)CC[C@]12C` [AVARONE], for which the IC50 came to 16.7 µM.

A further data set deals with HeLa. In words: Cytotoxicity against human HeLa cells assessed as cell survival after 72 hrs by MTT assay. It counts as functional, cell-based.
Details: not given
In a few lines:
as §1
Turning to `CC(C)(C)C1=CC(=O)C=C(N[C@@H](Cc2ccccc2)C(=O)O)C1=O`, the IC50 worked out at 66.3 µM.

Take `CC1=CCC[C@H]2[C@](C)(CC3=CC(=O)C=CC3=O)[C@@H](C)CC[C@]12C` [AVARONE]: the IC50 was 18.1 µM.

The test system of another data set is MRC5. The data set can be described thus: Cytotoxicity against human MRC5 cells assessed as cell survival after 72 hrs by MTT assay. It counts as cell-based. Particulars: MRC5, 72 h. In a few lines:
as §1
In the case of `CC(C)(C)C1=CC(=O)C=C(N[C@@H](Cc2ccccc2)C(=O)O)C1=O`, the IC50 was > 200 µM.

On to `CC1=CCC[C@H]2[C@](C)(CC3=CC(=O)C=CC3=O)[C@@H](C)CC[C@]12C` [AVARONE], for which the IC50 is > 200 µM.

In another data set the test system is Bacillus subtilis. In words: Antibacterial activity against Bacillus subtilis ATCC 6633 after 24 hrs by microbroth double dilution method. In kind it is functional. As to conditions: ATCC 6633, 24 h. An outline of the steps:
as §2
`CC(C)(C)C1=CC(=O)C=C(N[C@@H](Cc2ccccc2)C(=O)O)C1=O` showed an MIC of 1910 µM (≈ 626 µg/mL).

For the compound `CC1=CCC[C@H]2[C@](C)(CC3=CC(=O)C=CC3=O)[C@@H](C)CC[C@]12C` [AVARONE], the lowest concentration to inhibit growth (MIC) was 80.1 µM (≈ 25 µg/mL).

A further data set relates to K562. In words: Cytotoxicity against human K562 cells assessed as cell survival after 72 hrs by MTT assay. It counts as functional, cell-based. As to conditions: K562, 72 h. An outline of the steps:
as §1
Regarding `CC(C)(C)C1=CC(=O)C=C(N[C@@H](Cc2ccccc2)C(=O)O)C1=O`, the IC50 is 82.3 µM.

Regarding `CC1=CCC[C@H]2[C@](C)(CC3=CC(=O)C=CC3=O)[C@@H](C)CC[C@]12C` [AVARONE], the IC50 worked out at 17.1 µM.

The next data set has as its system A549. The data set can be described thus: Cytotoxicity against human A549 cells assessed as cell survival after 72 hrs by MTT assay. It counts as functional, cell-based. Particulars: A549, 72 h. In a few lines:
as §1
Turning to `CC(C)(C)C1=CC(=O)C=C(N[C@@H](Cc2ccccc2)C(=O)O)C1=O`, the IC50 was 164 µM.

As for `CC1=CCC[C@H]2[C@](C)(CC3=CC(=O)C=CC3=O)[C@@H](C)CC[C@]12C` [AVARONE], the IC50 was found to be 30 µM.

A further data set concerns Kocuria rhizophila. The data set can be described thus: Antibacterial activity against Kocuria rhizophila ATCC 9341 after 24 hrs by microbroth double dilution method. As to conditions: ATCC 9341, 24 h. It counts as functional. In a few lines: as §2
In the case of `CC(C)(C)C1=CC(=O)C=C(N[C@@H](Cc2ccccc2)C(=O)O)C1=O`, the MIC was 1910 µM (≈ 626 µg/mL).

Take `CC1=CCC[C@H]2[C@](C)(CC3=CC(=O)C=CC3=O)[C@@H](C)CC[C@]12C` [AVARONE]: the MIC is 20 µM (≈ 6.26 µg/mL).

The next data set relates to Saccharomyces cerevisiae. The data set can be described thus: Antifungal activity against Saccharomyces cerevisiae ATCC 9763 after 24 hrs by microbroth double dilution method. In kind it is functional.
Details: not given
As for `CC1=CCC[C@H]2[C@](C)(CC3=CC(=O)C=CC3=O)[C@@H](C)CC[C@]12C` [AVARONE], the MIC result is “inactive”.

Still in this data set, the particulars now being: ATCC 9763, 24 h.
`CC(C)(C)C1=CC(=O)C=C(N[C@@H](Cc2ccccc2)C(=O)O)C1=O` registered an MIC of 119 µM (≈ 39 µg/mL).
